Assay [1] has as its target T1, Phospho-N-acetylmuramoyl-pentapeptide-transferase (Bacillus subtilis (strain 168), UniProt Q03521).
T1 sequence (Q03521 whole entry): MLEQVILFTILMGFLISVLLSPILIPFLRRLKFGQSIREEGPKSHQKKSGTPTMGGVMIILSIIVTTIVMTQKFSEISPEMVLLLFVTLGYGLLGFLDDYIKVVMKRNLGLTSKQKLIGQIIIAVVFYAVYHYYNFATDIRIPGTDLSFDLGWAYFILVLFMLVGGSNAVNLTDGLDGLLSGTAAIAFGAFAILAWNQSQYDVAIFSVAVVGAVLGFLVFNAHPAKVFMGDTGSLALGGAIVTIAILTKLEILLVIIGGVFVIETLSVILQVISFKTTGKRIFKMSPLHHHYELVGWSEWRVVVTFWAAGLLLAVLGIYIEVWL
In words: Inhibition of Bacillus subtilis MraY after 30 mins using UDP-MurNAc-pentapeptide as substrate.

In assay [2] the test system is Enterococcus faecium. Briefly: Antibacterial activity against Enterococcus faecium ATCC 19434 after 20 hrs by two fold microdilution broth method. The assay is classed as functional. The conditions noted are these: ATCC 19434, 20 h. An outline of the steps:
(§1)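 NCCLS-recommended broth microdilution in cation-adjusted Mueller-Hinton broth; serial 2-fold compound dilutions; each well inoculated with 5×10⁴ CFU in 0.1 mL; incubated 35 °C for 20 h, then MIC (μg/mL) scored.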

The test system of assay [3] is Enterococcus faecium. In words: Antibacterial activity against vancomycin-resistant Enterococcus faecium SR-7917 clinical isolate after 20 hrs by two fold microdilution broth method. The conditions noted are these: SR7917, 20 h. Type of assay: functional. The procedure, abridged:
(§2)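 NCCLS broth microdilution in cation-adjusted Mueller-Hinton broth. Serial 2-fold compound dilutions, inoculum 5×10⁴ CFU per well in 0.1 mL. Plates incubated at 35 °C for 20 h, then MIC (μg/mL) scored. Strains are clinical isolates from Japanese hospitals: MRSA SR3637, VanA E. faecalis SR7914, VanA E. faecium SR7917.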
For orientation: Dilution methods test growth across graded concentrations, often in twofold steps.

For assay [4], the system named is Staphylococcus aureus. In words: Antibacterial activity against methicillin-sensitive Staphylococcus aureus ATCC 29213 after 20 hrs by two fold microdilution broth method. The assay is classed as functional. The conditions noted are these: ATCC 29213, 20 h. An outline of the steps: as §1
For assay [5], the system named is Enterococcus faecalis. Briefly: Antibacterial activity against Enterococcus faecalis ATCC 29212 after 20 hrs by two fold microdilution broth method. Type of assay: functional. The conditions noted are these: ATCC 29212, 20 h. The procedure, abridged:
as §1

Assay [6] deals with Staphylococcus aureus. Briefly: Antibacterial activity against methicillin-resistant Staphylococcus aureus SR-3637 clinical isolate after 20 hrs by two fold microdilution broth method. The assay is classed as functional. The conditions noted are these: SR3637, 20 h. An outline of the steps: as §2
The subject of assay [7] is Enterococcus faecalis. In words: Antibacterial activity against vancomycin-resistant Enterococcus faecalis SR-7914 clinical isolate after 20 hrs by two fold microdilution broth method. Type of assay: functional. The conditions noted are these: SR7914, 20 h. An outline of the steps:
as §2

Molecules are shown by their SMILES. pIC50: −log10 of the molar value. In brackets after ≈: the same amount, converted by molar mass. A value given as a limit tells only on which side of the number the result lay.

Experimental findings from ChEMBL document CHEMBL1157746, “Function-oriented synthesis of simplified caprazamycins: discovery of oxazolidine-containing uridine derivatives as antibacterial agents against drug-resistant bacteria” (J Med Chem, 2010) are described below.

The pIC50 is −log10 of the IC50, conventionally taken in molar units. The low end stands for a large IC50, the high end for a small IC50. One may read the MIC as the lowest concentration found to suppress growth. Read a high MIC as a less susceptible organism.

In the case of `CCCCCCCCc1ccc(NC(=O)N[C@H](C(=O)O)[C@H](O[C@@H]2O[C@H](CN)[C@@H](O)[C@H]2O)[C@@H]2O[C@@H](n3ccc(=O)[nH]c3=O)[C@H](O)[C@@H]2O)cc1.O=C(O)C(F)(F)F`, in assay [1], the pIC50 was 4.12. The minimal inhibitory concentration (MIC) was > 64 mg/L in assay [2]; > 64 mg/L in assay [3]; > 64 mg/L in assay [4]; 64 mg/L in assay [5]; > 64 mg/L in assay [6]; 64 mg/L in assay [7].
The compound `CCCCCCCCCCCCCCCC(=O)N1[C@H](C(=O)O)[C@@H]([C@H]2O[C@@H](n3ccc(=O)[nH]c3=O)[C@H](O)[C@@H]2O)O[C@@H]1CN` had a pIC50 in assay [1] of 3.13. The minimal inhibitory concentration (MIC) in assay [2], in assay [3], in assay [4], in assay [5], in assay [6] and in assay [7] was > 64 mg/L throughout.
Turning to `CCCCCCCCCCCCCCCCNC(=O)[C@@H]1[C@@H]([C@H]2O[C@@H](n3ccc(=O)[nH]c3=O)[C@H](O)[C@@H]2O)O[C@H](CCCN)N1C(C)=O.Cl`, the minimal inhibitory concentration (MIC) was 16 mg/L in assay [2]; 16 mg/L in assay [3]; 16 mg/L in assay [4]; 16 mg/L in assay [5]; 32 mg/L in assay [6]; 16 mg/L in assay [7].
Regarding `CCCCCCCCCCCCCCCCNC(=O)[C@@H]1[C@@H]([C@H]2O[C@@H](n3ccc(=O)[nH]c3=O)[C@H](O)[C@@H]2O)O[C@H](CN)N1C(C)=O.Cl`, the minimal inhibitory concentration (MIC) came out at 16 mg/L in assay [2]; 16 mg/L in assay [3]; 16 mg/L in assay [4]; 32 mg/L in assay [5]; 32 mg/L in assay [6]; 16 mg/L in assay [7].
In the case of `CCCCCCCCCCCCCCCCNC(=O)[C@@H]1[C@@H]([C@H]2O[C@@H](n3ccc(=O)[nH]c3=O)[C@H](O)[C@@H]2O)O[C@H](CCN)N1C(C)=O.Cl`, the MIC in assay [2], in assay [3], in assay [4], in assay [5], in assay [6] and in assay [7] was 16 mg/L in each case.
Compound `CCCCCCCCCCCC(=O)N[C@H](C(=O)O)[C@H](O[C@@H]1O[C@H](CN)[C@@H](O)[C@H]1O)[C@H]1O[C@@H](n2ccc(=O)[nH]c2=O)[C@H](O)[C@@H]1O.O=C(O)C(F)(F)F` gave a pIC50 in assay [1] of 4.20. For the same compound, the minimal inhibitory concentration (MIC) in assay [2], in assay [3], in assay [4], in assay [5], in assay [6] and in assay [7] was > 64 mg/L in each case.
`CCCCCCCCCCCCCCCC(=O)N1[C@H](C(=O)O)[C@@H]([C@H]2O[C@@H](n3ccc(=O)[nH]c3=O)[C@H](O)[C@@H]2O)O[C@@H]1CCN` showed a negative-log IC50 (pIC50) in assay [1] of 3.35. In addition, the MIC in assay [2], in assay [3], in assay [4], in assay [5], in assay [6] and in assay [7] was > 64 mg/L in each case.
As for `CCCCCCCCCCCCCCCC(=O)N1[C@H](C(=O)OC(C)(C)C)[C@@H]([C@H]2O[C@@H](n3ccc(=O)[nH]c3=O)[C@H](O)[C@@H]2O)O[C@@H]1CCN`, the MIC in assay [2] was 2 mg/L (≈ 3 µM); in assay [3], 8 mg/L (≈ 12 µM); in assay [4], 8 mg/L (≈ 12 µM); in assay [5] it was 2 mg/L (≈ 3 µM); in assay [6] it was 16 mg/L (≈ 24 µM); in assay [7] it was 2 mg/L (≈ 3 µM).
As to `CCCCCCCCCCCCCCCC(=O)N1[C@H](C(=O)OC)[C@@H]([C@H]2O[C@@H](n3ccc(=O)[nH]c3=O)[C@H](O)[C@@H]2O)O[C@@H]1CCN.Cl`, the pIC50 in assay [1] is 3.04. In addition, the MIC in assay [2] was determined as 4 mg/L; in assay [3], 8 mg/L; in assay [4], 8 mg/L; in assay [5], 8 mg/L; in assay [6], 8 mg/L; in assay [7], 16 mg/L.
In assay [1], `CCCCCCCCCCCCNC(=O)[C@@H](N)[C@H](O[C@@H]1O[C@H](CN)[C@@H](O)[C@H]1O)[C@H]1O[C@@H](n2ccc(=O)[nH]c2=O)[C@H](O)[C@@H]1O.O=C(O)C(F)(F)F` had a pIC50 of 4.74. For the same compound, the minimum inhibitory concentration (MIC) in assay [2] was determined as 16 mg/L; in assay [3], 16 mg/L; in assay [4], 64 mg/L; in assay [5], 16 mg/L; in assay [6], 64 mg/L; in assay [7], 32 mg/L.
In turn, `CCCCCCCCCCCCNC(=O)N[C@H](C(=O)O)[C@H](O[C@@H]1O[C@H](CN)[C@@H](O)[C@H]1O)[C@H]1O[C@@H](n2ccc(=O)[nH]c2=O)[C@H](O)[C@@H]1O.O=C(O)C(F)(F)F` showed a pIC50 in assay [1] of 4.44. In addition, the MIC was > 64 mg/L in assay [2]; > 64 mg/L in assay [3]; > 64 mg/L in assay [4]; 64 mg/L in assay [5]; > 64 mg/L in assay [6]; 64 mg/L in assay [7].
With `CCCCCCCCCCCCCCCC(=O)N1[C@H](C(=O)OC(C)(C)C)[C@@H]([C@H]2O[C@@H](n3ccc(=O)[nH]c3=O)[C@H](O)[C@@H]2O)O[C@@H]1CN`, the minimal inhibitory concentration (MIC) in assay [2] was 4 mg/L (≈ 6.13 µM); in assay [3], 4 mg/L (≈ 6.13 µM); in assay [4], 8 mg/L (≈ 12.3 µM); in assay [5] it was 4 mg/L (≈ 6.13 µM); in assay [6] it was 16 mg/L (≈ 24.5 µM); in assay [7], 2 mg/L (≈ 3.06 µM).
For the compound `CN[C@H](CC(C)C)C(=O)N[C@H]1C(=O)N[C@@H](CC(N)=O)C(=O)N[C@H]2C(=O)N[C@H]3C(=O)N[C@H](C(=O)N[C@H](C(=O)O)c4cc(O)cc(O)c4-c4cc3ccc4O)[C@H](O)c3ccc(c(Cl)c3)Oc3cc2cc(c3O[C@@H]2O[C@H](CO)[C@@H](O)[C@H](O)[C@H]2O[C@H]2C[C@](C)(N)[C@H](O)[C@H](C)O2)Oc2ccc(cc2Cl)[C@H]1O` [VANCOMYCIN], the minimum inhibitory concentration (MIC) in assay [2] is > 64 mg/L; in assay [3], > 64 mg/L; in assay [5], 1 mg/L (≈ 0.69 µM); in assay [7], > 64 mg/L.
The compound `CCCCCCCCCCCCCCCC(=O)N1[C@H](C(=O)OC)[C@@H]([C@H]2O[C@@H](n3ccc(=O)[nH]c3=O)[C@H](O)[C@@H]2O)O[C@@H]1CCCN.Cl` showed a pIC50 in assay [1] of 2.92. The MIC was determined as 8 mg/L in assay [2]; 4 mg/L in assay [3]; 8 mg/L in assay [4]; 8 mg/L in assay [5]; 8 mg/L in assay [6]; 16 mg/L in assay [7].
On to `CCCCCCCCc1ccc(NC(=O)[C@@H](N)[C@H](O[C@@H]2O[C@H](CN)[C@@H](O)[C@H]2O)[C@H]2O[C@@H](n3ccc(=O)[nH]c3=O)[C@H](O)[C@@H]2O)cc1.O=C(O)C(F)(F)F`, for which the negative-log IC50 (pIC50) in assay [1] was 4.34. Besides, the MIC in assay [2] is 32 mg/L; in assay [3], 32 mg/L; in assay [4], 64 mg/L; in assay [5] it was 16 mg/L; in assay [6], 64 mg/L; in assay [7], 64 mg/L.
The compound `CCCCCCCCCCCCCCCC(=O)N1[C@H](C(=O)OC)[C@@H]([C@H]2O[C@@H](n3ccc(=O)[nH]c3=O)[C@H](O)[C@@H]2O)O[C@@H]1CN.Cl` had a negative logarithm of the IC50 (pIC50) in assay [1] of 3.01. Further, the MIC in assay [2] is 32 mg/L; in assay [3] it was 16 mg/L; in assay [4], > 64 mg/L; in assay [5] it was 32 mg/L; in assay [6] it was 13 mg/L; in assay [7] it was 64 mg/L.
Consider `CCCCCCCCCCCCCCCC(=O)O[C@H]1CN[C@@H]([C@H](O[C@@H]2O[C@H](CN)[C@@H](O)[C@H]2O)[C@H]2O[C@@H](n3ccc(=O)[nH]c3=O)[C@H](O)[C@@H]2O)C(=O)N(C)[C@@H]1C(=O)O` [DESMETHYLPALMITOYLCAPRAZOL], for which the minimal inhibitory concentration (MIC) in assay [2] is 1 mg/L (≈ 1.25 µM); in assay [3], 1 mg/L (≈ 1.25 µM); in assay [4], 0.5 mg/L (≈ 0.625 µM); in assay [5], 0.5 mg/L (≈ 0.625 µM); in assay [6] it was 0.5 mg/L (≈ 0.625 µM); in assay [7], 2 mg/L (≈ 2.5 µM).
Regarding `CCCCCCCCCCCCCCCC(=O)N1[C@H](C(=O)OC)[C@@H]([C@H]2O[C@@H](n3ccc(=O)[nH]c3=O)[C@H](O)[C@@H]2O)O[C@@H]1CCCN=[N+]=[N-]`, the MIC is > 64 mg/L in assay [2]; 64 mg/L (≈ 96.3 µM) in assay [3]; > 64 mg/L in assay [4]; 32 mg/L (≈ 48.1 µM) in assay [5]; > 64 mg/L in assay [6]; > 64 mg/L in assay [7].
As to `CCCCCCCCCCCCCCCC(=O)N1[C@H](C(=O)OC)[C@@H]([C@H]2O[C@@H](n3ccc(=O)[nH]c3=O)[C@H](O)[C@@H]2O)O[C@@H]1CCN=[N+]=[N-]`, the MIC in assay [2] was 64 mg/L (≈ 98.3 µM); in assay [3], 64 mg/L (≈ 98.3 µM); in assay [4], > 64 mg/L; in assay [5], 16 mg/L (≈ 24.6 µM); in assay [6] it was > 64 mg/L; in assay [7] it was > 64 mg/L.
